Laboratory results taken from ChEMBL document CHEMBL4825665, “Effective degradation of EGFRL858R+T790M mutant proteins by CRBN-based PROTACs through both proteosome and autophagy/lysosome degradation systems” (Eur J Med Chem, 2021).
Active and inactive are the calls of the source. The calls are words filed in the database; no cut-off is given here.

Columns and labels:
[1] = test system: Protein cereblon/Epidermal growth factor receptor (Homo sapiens), P00533+Q96SW2 [L858R,T790M]; test: Protac activity at CRBN/EGFR L858R/T790M mutant in human NCI-H1975 cells assessed as increase in cell doubling time at 100 to 300 nM measured after 4 days by […] staining based fluorescence assay; details: dose 100-300 nM, time 4.0 day
PC-9 = test: Antiproliferative activity against human PC-9 cells assessed as inhibition of cell growth measured after 72 hrs by CCK-8 assay; assay type: functional, cell-based; details: PC-9, 72 h
Procedure, shortened: (§1)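 Cells seeded at 3000 cells/well in 96-well plates and treated with graded compound concentrations one day later for 72 h. CCK-8 was added for 1–4 h and absorbance read at 450 nm. Lung cancer lines were kept in RPMI 1640 with 10% fetal calf serum at 37 °C and 5% CO₂.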

BaF3 = test: Antiproliferative activity against mouse BaF3 cells assessed as inhibition of cell growth measured after 72 hrs by CCK-8 assay; assay type: functional, cell-based; details: BaF3, 72 h
Procedure, shortened: as §1

[2] = test system: Protein cereblon/Epidermal growth factor receptor (Homo sapiens), P00533+Q96SW2 [L858R,T790M]; test: Protac activity at CRBN/EGFR L858R/T790M mutant in human NCI-H1975 cells assessed as increase in ratio of LC3B2 to LC3B1 at 30 to 300 nM measured after 16 hrs by Western blot assay; assay type: cell-based; details: dose 30-300 nM
Procedure, shortened: (§2)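 H1975 cells in RPMI 1640 with 10% serum. Autophagy was read by Western blot as the LC3B II/LC3B I ratio. Serum-free medium and rapamycin served as autophagy-inducing positive controls, and rapamycin was also combined with degrader. Where pretreatment applied, compounds were added for 2 h before a 16 h PROTAC treatment.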

[3] = test system: Protein cereblon/Epidermal growth factor receptor (Homo sapiens), P00533+Q96SW2 [L858R,T790M]; test: Protac activity at CRBN/EGFR L858R/T790M mutant in human NCI-H1975 cells assessed as increase in ratio of LC3B2 to LC3B1 at 30 to 300 nM preincubated for 2 hrs in presence of Rapamycin and measured after 16 hrs by Western blot assay; assay type: cell-based; details: dose 30-300 nM, time 18.0 hrs
Procedure, shortened: as §2

NCI-H1975 [4] = test: Antiproliferative activity against human NCI-H1975 cells assessed as inhibition of cell growth measured after 72 hrs by CCK-8 assay; assay type: functional, cell-based; details: NCI-H1975, 72 h
Procedure, shortened: as §1

[5] = test system: Protein cereblon/Epidermal growth factor receptor (Homo sapiens), P00533+Q96SW2 [L858R,T790M]; test: Protac activity at CRBN/EGFR L858R/T790M mutant in human NCI-H1975 cells assessed as induction of EGFR degradation at 0.3 uM pre-incubated for 2 hrs in the presence of Bafilomycin A1 and measured after 16 hrs by Western blot assay; assay type: cell-based; details: time 18.0 hrs
[6] = test system: Protein cereblon/Epidermal growth factor receptor (Homo sapiens), P00533+Q96SW2 [UNDEFINED MUTATION]; test: Protac activity at CRBN/EGFR exon19 deletion/T790M mutant in human PC-9 cells transfected with BRCA1 assessed as induction of EGFR degradation at 1 to 1000 nM measured after 48 hrs by Western blot assay; assay type: cell-based; details: dose 1-1000 nM
Procedure, shortened: (§3)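 Cells seeded at 1-3X10^5/well and treated one day later with compounds at the concentrations and times given. Lysed in RIPA buffer with protease inhibitors. 15 µg protein run on 8% SDS-PAGE, transferred to nitrocellulose, probed for EGFR or phospho-EGFR, ECL detection. Lung lines kept in RPMI 1640 with 10% fetal calf serum, 37 °C, 5% CO2. DC50 is an estimated value. Repeated more than 3 times.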

[7] = test system: Protein cereblon/Epidermal growth factor receptor (Homo sapiens), P00533+Q96SW2 [L858R,T790M]; test: Protac activity at CRBN/EGFR L858R/T790M mutant in human NCI-H1975 cells assessed as induction of EGFR degradation at 50 nM measured after 16 hrs by Western blot assay; assay type: cell-based
Procedure, shortened: as §3

NCI-H1975 [8] = test: Induction of apoptosis in human NCI-H1975 cells expressing EGFR L858R/T790M mutant assessed as increase in number of apoptotic cells measured after 72 hrs by Annexin-V/FITC staining based flow cytometry method; assay type: functional, cell-based
Procedure, shortened: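 H1975 cells (8 × 10⁴/well, 12-well plates) treated one day after seeding at graded concentrations for 72 h. Collected, stained with Annexin V-FITC, and apoptosis measured by flow cytometry.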

[9] = test system: Protein cereblon/Epidermal growth factor receptor (Homo sapiens), P00533+Q96SW2 [L858R,T790M]; test: Protac activity at CRBN/EGFR L858R/T790M mutant in human NCI-H1975 cells assessed as induction of EGFR degradation at 30 to 500 nM by Western blot assay; assay type: cell-based; details: dose 30-500 nM, time 16-48 hrs, TDE = time-dependent effect
[10] = molecular target: T1, Protein cereblon/Epidermal growth factor receptor (Homo sapiens, UniProt P00533+Q96SW2); test: Protac activity at CRBN/EGFR in human PC-9 cells assessed as induction of EGFR degradation by Western blot assay relative to control; assay type: cell-based
Procedure, shortened: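 PC9 cells (EGFR Ex19del) seeded at 1–3 × 10⁵/well in 12-well plates and treated the next day with graded degrader concentrations for 48 h. Lysed in RIPA buffer with protease inhibitors, 15 µg protein resolved on 8% SDS-PAGE, and EGFR detected by immunoblot with ECL. DC50 estimated from blots; experiments repeated more than 3 times.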

[11] = test system: Protein cereblon/Epidermal growth factor receptor (Homo sapiens), P00533+Q96SW2 [L858R,T790M]; test: Protac activity at CRBN/EGFR L858R/T790M mutant in human NCI-H1975 cells assessed as induction of EGFR degradation measured after 16 hrs by Western blot assay; assay type: cell-based
Procedure, shortened: as §3

[12] = molecular target: T1, Protein cereblon/Epidermal growth factor receptor; test: Protac activity at CRBN/EGFR in mouse BaF3 cells assessed as induction of EGFR degradation by Western blot assay; assay type: cell-based
NCI-H1975 [13] = test: Inhibition of cell invasion in human NCI-H1975 cells expressing EGFR L858R/T790M mutant assessed at 500 nM measured after 18 hrs by transwell assay; assay type: functional; parameters: scale not given: the % may be the effect or the level left
Procedure, shortened: (§4)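 GFP-expressing H1975 cells were trypsinised and resuspended in serum-free medium containing compound. Seeded into Matrigel-coated transwell inserts (8 µm pores) above RPMI 1640 full growth medium, at 37 °C and 5% CO₂. Invaded cells imaged by fluorescence microscopy in five random fields per insert and counted. Three independent repeats.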

NCI-H1975 [14] = test: Inhibition of cell invasion in human NCI-H1975 cells expressing EGFR L858R/T790M mutant assessed at 500 nM measured after 42 hrs by transwell assay; assay type: functional; parameters: scale not given: the % may be the effect or the level left
Procedure, shortened: as §4

NCI-H1975 [15] = test: Antimigratory activity in human NCI-H1975 cells expressing EGFR L858R/T790M mutant at 300 to 500 nM measured after 24 hrs by wound healing assay; assay type: functional, cell-based; details: dose 300-500 nM
Procedure, shortened: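 H1975 cells seeded in 24-well plates, scratched at confluence with a pipette tip 24 h later and washed three times with PBS. Then incubated with degrader at 300 or 500 nM. Six photos per well taken at set time points, and the uncovered wound area quantified.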

[16] = test system: Protein cereblon/Epidermal growth factor receptor (Homo sapiens), P00533+Q96SW2 [L858R,T790M]; test: Protac activity at CRBN/EGFR L858R/T790M mutant in human NCI-H1975 cells assessed as induction of EGFR degradation at 30 nM measured after 16 hrs by Western blot assay; assay type: cell-based
Procedure, shortened: as §3

| SMILES | Activity [1] | IC50 (PC-9) [nM] | IC50 (BaF3) [nM] | Activity [2] | Activity [3] | IC50 (NCI-H1975 [4]) [nM] | Activity [5] | Activity [6] | Activity [7] | Activity (NCI-H1975 [8]) | Activity [9] | %max [10] [%] | Activity [11] | DC50 [12] [nM] | Activity (NCI-H1975 [13]) [%] | Activity (NCI-H1975 [14]) [%] | Activity (NCI-H1975 [15]) | Activity [16] |
| --- | --- | --- | --- | --- | --- | --- | --- | --- | --- | --- | --- | --- | --- | --- | --- | --- | --- | --- |
| C=CC(=O)Nc1cc2c(Nc3ccc(F)c(Cl)c3)ncnc2cc1OCCCN1CCN(C(=O)CCCCCNc2cccc3c2C(=O)N(C2CCC(=O)NC2=O)C3=O)CC1 (stereo not given) | Active | 2.6 | 71.3 | Active | Active | 22.1 | inactive | inactive | Active | Active | Tde | 40 | Active | 100 | – | – | – | – |
| C=CC(=O)Nc1cc2c(Nc3ccc(F)c(Cl)c3)ncnc2cc1OCCCN1CCN(C(=O)CCCCCCNc2cccc3c2C(=O)N(C2CCC(=O)NC2=O)C3=O)CC1 (stereo not given) | Active | 3.94 | 51.3 | Active | Active | 26.5 | inactive | inactive | – | Active | Tde | – | Active | 100 | 38 | 40 | Active | Active |
